Data as given in ChEMBL document CHEMBL1255380, “Small molecule-mediated disruption of Wnt-dependent signaling in tissue regeneration and cancer” (Nat Chem Biol, 2009).
The source made the active and inactive calls. The rule behind the calls is not given here.

Assays:
[1] = molecular target: T1, Protein-serine O-palmitoleoyltransferase porcupine (Homo sapiens) (UniProt Q9H237); assay: Inhibition of porcn-mediated Shh palmitoylation in human DLD1 lysate by detergent solubility fractionation assessed as [3H]palmitate incorporation at 2.5 uM by autoradiography method
T1 sequence (whole entry): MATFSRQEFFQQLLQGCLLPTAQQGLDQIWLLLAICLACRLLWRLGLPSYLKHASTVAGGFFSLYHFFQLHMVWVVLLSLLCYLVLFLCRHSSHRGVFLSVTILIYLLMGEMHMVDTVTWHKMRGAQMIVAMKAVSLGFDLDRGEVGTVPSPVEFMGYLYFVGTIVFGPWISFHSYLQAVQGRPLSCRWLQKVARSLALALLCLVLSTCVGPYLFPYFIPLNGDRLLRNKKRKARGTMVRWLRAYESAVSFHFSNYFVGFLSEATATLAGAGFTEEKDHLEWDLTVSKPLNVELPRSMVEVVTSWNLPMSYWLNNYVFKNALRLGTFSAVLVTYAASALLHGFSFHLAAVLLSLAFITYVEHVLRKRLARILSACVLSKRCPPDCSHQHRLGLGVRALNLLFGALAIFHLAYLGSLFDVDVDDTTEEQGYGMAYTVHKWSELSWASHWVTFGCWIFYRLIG

[2] = Inhibition of Wnt3A/[…] pathway activity in mouse L cell expressing Wnt3a assessed as inhibition of […] accumulation at 5 uM after 24 hrs by Western blot analysis; assay type: cell-based
[3] = molecular target: Protein Wnt-3a (Homo sapiens) (UniProt P56704); assay: Inhibition of Wnt3A secretion in mouse L cell expressing Wnt3a overexpressing Evi assessed as decreased Gaussia luciferase reporter expression at 0.25 uM to 1 uM; assay type: cell-based
Procedure, shortened: (§1)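 Wnt secretion test: L-cells transiently transfected with Wnt-Gaussia luciferase fusion construct, incubated with compounds immediately after transfection, GL activity measured 48 hrs later.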

[4] = molecular target: Protein Wnt-3a (Homo sapiens) (UniProt P56704); assay: Inhibition of Wnt3A secretion in mouse L cell expressing Wnt3a overexpressing porcn assessed as decreased Gaussia luciferase reporter expression at 0.25 uM to 1 uM; assay type: cell-based; procedure, shortened: as §1
[5] = molecular target: Protein-cysteine N-palmitoyltransferase HHAT (Mus musculus) (UniProt Q8BMT9); assay: Inhibition of HHAT mediated Wnt pathway activity in mouse L cell expressing Wnt3a assessed as decreased firefly luciferase reporter expression at 0.25 uM to 1 uM; assay type: cell-based
[6] = molecular target: T2, Protein-serine O-palmitoleoyltransferase porcupine (Mus musculus) (UniProt Q9JJJ7); assay: Effect on porcn Endoplasmic reticulum localization in mouse L cell expressing Wnt and STF; assay type: cell-based
T2 sequence (whole entry): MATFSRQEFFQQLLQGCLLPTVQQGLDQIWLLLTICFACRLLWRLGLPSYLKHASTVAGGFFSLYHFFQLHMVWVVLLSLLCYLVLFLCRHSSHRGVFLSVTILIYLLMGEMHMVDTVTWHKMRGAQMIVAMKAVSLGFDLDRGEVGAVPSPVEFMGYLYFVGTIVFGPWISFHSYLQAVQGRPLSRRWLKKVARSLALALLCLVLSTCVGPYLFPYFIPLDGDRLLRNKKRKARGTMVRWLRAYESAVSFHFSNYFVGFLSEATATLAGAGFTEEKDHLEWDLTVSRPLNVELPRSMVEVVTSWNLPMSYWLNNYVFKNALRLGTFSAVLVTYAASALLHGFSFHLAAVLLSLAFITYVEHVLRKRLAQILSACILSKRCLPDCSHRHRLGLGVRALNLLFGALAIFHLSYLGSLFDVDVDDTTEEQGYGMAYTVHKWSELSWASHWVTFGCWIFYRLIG

[7] = Inhibition of Wnt3A/[…] pathway activity in mouse L cell expressing Wnt3a assessed as decrease in phosphorylated Lrp6 level at 5 uM after 24 hrs by Western blot analysis; assay type: cell-based
[8] = molecular target: Protein Wnt-3a (Homo sapiens) (UniProt P56704); assay: Inhibition of Wnt3A activity in mouse L cell expressing Wnt3A and STF and overexpressing Evi assessed as decreased firefly luciferase reporter expression at 0.25 uM to 1 uM; assay type: cell-based
[9] = molecular target: Protein Wnt-3a (Mus musculus) (UniProt P27467); assay: Inhibition of Wnt3A lipidation in mouse L cell expressing Wnt3a and overexpressing porcn at 2 uM by detergent solubility fractionation assay; assay type: cell-based
[10] = molecular target: T2, Protein-serine O-palmitoleoyltransferase porcupine (Mus musculus); assay: Inhibition of porcn-mediated Wnt5A palmitoylation in mouse L cell expressing Wnt5A and STF by detergent solubility fractionation assessed as [3H]palmitate incorporation at 2 uM by autoradiography method; assay type: cell-based
[11] = molecular target: Protein Wnt-3a (Homo sapiens) (UniProt P56704); assay: Inhibition of Wnt3A activity in mouse L cell expressing Wnt3A and STF and overexpressing porcn assessed as decreased firefly luciferase reporter expression at 0.25 uM to 1 uM; assay type: cell-based
[12] = molecular target: T1, Protein-serine O-palmitoleoyltransferase porcupine (Homo sapiens); assay: Displacement of IWP-PB from porcn in HEK293 lysate by Western blot analysis
[13] = molecular target: Protein Wnt-3a (Mus musculus) (UniProt P27467); assay: Inhibition of Wnt3A palmitoylation in mouse L cell expressing Wnt3a and overexpressing porcn by detergent solubility fractionation assessed as [3H]palmitate incorporation at 2.5 uM by autoradiography method
[14] = molecular target: Lysophospholipid acyltransferase 5 (Mus musculus) (UniProt Q91V01); assay: Inhibition of MBOAT5 mediated Wnt3a pathway activity in mouse L cell expressing Wnt3a assessed as decreased firefly luciferase reporter expression at 0.25 uM to 1 uM; assay type: cell-based
[15] = Inhibition of Wnt3A/[…] pathway activity in mouse L cell expressing Wnt3a assessed as decrease in phosphorylated Dvl2 level at 5 uM after 24 hrs by Western blot analysis; assay type: cell-based
[16] = molecular target: T2, Protein-serine O-palmitoleoyltransferase porcupine (Mus musculus); assay: Increase in porcn levels in mouse L cell expressing Wnt and STF; assay type: cell-based
[17] = molecular target: Sterol O-acyltransferase 1 (Mus musculus) (UniProt Q61263); assay: Inhibition of ACAT mediated Wnt3a pathway activity in mouse L cell expressing Wnt3a assessed as decreased firefly luciferase reporter expression at 0.25 uM to 1 uM; assay type: cell-based
[18] = molecular target: Membrane-bound ghrelin O-acyltransferase MBOAT4 (Mus musculus) (UniProt P0C7A3); assay: Inhibition of GOAT mediated Wnt3a pathway activity in mouse L cell expressing Wnt3a assessed as decreased firefly luciferase reporter expression at 0.25 uM to 1 uM; assay type: cell-based
[19] = molecular target: Protein Wnt-3a (Homo sapiens) (UniProt P56704); assay: Inhibition of lipidation of Wnt3A expressed in mouse L cell at 2 uM by detergent solubility fractionation assay; assay type: cell-based
[20] = Inhibition of Notch pathway in mouse L cells at 2.5 uM
[21] = molecular target: Membrane-bound glycerophospholipid O-acyltransferase 2 (Mus musculus) (UniProt Q8R3I2); assay: Inhibition of MBOAT2 mediated Wnt3a pathway activity in mouse L cell expressing Wnt3a assessed as decreased firefly luciferase reporter expression at 0.25 uM to 1 uM; assay type: cell-based
[22] = molecular target: Protein Wnt-3a (Homo sapiens) (UniProt P56704); assay: Inhibition of palmitoylation of Wnt3A expressed in mouse L cell by detergent solubility fractionation assessed as [3H]palmitate incorporation at 2.5 uM by autoradiography method; assay type: cell-based
[23] = species: Danio rerio; assay: Inhibition of caudal fin regeneration after mechanical resection in zebrafish at 10 uM after 7 days; assay type: functional, organism-based
Procedure, shortened: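 Zebrafish 3-6 months old anaesthetized in 0.02% Tricaine; half of caudal fin resected with razor blade; kept at 28°C in tank water with 10μM compound or DMSO; water and compound replenished daily over assay period.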

[24] = molecular target: Membrane-bound glycerophospholipid O-acyltransferase 1 (Mus musculus) (UniProt Q8BH98); assay: Inhibition of MBOAT1 mediated Wnt3a pathway activity in mouse L cell expressing Wnt3a assessed as decreased firefly luciferase reporter expression at 0.25 uM to 1 uM; assay type: cell-based
[25] = Inhibition of Wnt2/beta-[…] pathway activity in mouse L cell expressing Wnt2 and STF assessed as decreased firefly luciferase reporter expression; assay type: cell-based
[26] = Inhibition of Wnt1/beta-[…] pathway activity in mouse L cell expressing Wnt1 and STF assessed as decreased firefly luciferase reporter expression; assay type: cell-based
[27] = Inhibition of Wnt/beta-[…] pathway activity in mouse L cell expressing Wnt and STF assessed as decreased firefly luciferase reporter expression; assay type: cell-based
[28] = system: DLD-1; assay: Decrease in beta-[…] accumulation in human DLD1 cells expressing in APC mutant; assay type: functional, cell-based
[29] = Inhibition of Wnt3A/[…] pathway activity in mouse L cell expressing Wnt3a assessed as decrease in phosphorylated Dvl2 level at 10 uM after 24 hrs by Western blot analysis; assay type: cell-based
[30] = Inhibition of Wnt3A/[…] pathway activity in mouse L cell expressing Wnt3a assessed as decrease in phosphorylated Lrp6 level at 10 uM after 24 hrs by Western blot analysis; assay type: cell-based
[31] = Inhibition of Wnt3A/[…] pathway activity in mouse L cell expressing Wnt3a assessed as inhibition of […] accumulation at 10 uM after 24 hrs by Western blot analysis; assay type: cell-based
[32] = molecular target: Axin-2 (Homo sapiens) (UniProt Q9Y2T1); assay: Induction of Axin2 accumulation in human DLD1 cells by Western blot analysis; assay type: cell-based; details: DLD-1
Procedure, shortened: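 DLD-1 cells exposed to IWR compound at 10μM for a 48 hr assay period; protein levels assessed by Western blot of cell lysates.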

[33] = Inhibition of Wnt3A/[…] pathway activity in mouse L cell expressing Wnt3A and STF assessed as decreased firefly luciferase reporter expression; assay type: cell-based
Procedure, shortened: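 L-Wnt-STF cells (mouse L-cells stably carrying SuperTopFlash firefly luciferase reporter, control reporter and Wnt3A expression construct), ~5K per well; compounds added 24 hrs after seeding; luciferase activities read 24 hrs later; IC50s calculated from these dose-dependent assays.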

[34] = molecular target: Axin-2 (Homo sapiens) (UniProt Q9Y2T1); assay: Induction of Axin2 stabilization in human DLD1 cells assessed as inhibition of Wnt/beta-[…] pathway; assay type: cell-based; details: DLD-1
[35] = system: L; assay: Effect on proteasome in mouse L cell expressing Wnt assessed as accumulation of Axin1 by Western blot analysis
Procedure, shortened: (§2)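 L-Wnt-STF cells (L-cells stably carrying Wnt3A, STF firefly luciferase reporter and control reporter) treated with IWR (10μM) or IWP (5μM) compounds, with or without cycloheximide (100μM), over 48 hrs; lysates probed by Western blot.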

[36] = system: HEK293; assay: Effect on interaction between Axin1-GFP and PP2A in HEK293 cell lysate at 10 uM by Western blot analysis; assay type: cell-based; details: Homo sapiens
[37] = system: L; assay: Effect on proteasome in mouse L cell expressing Wnt assessed as accumulation of beta-[…] by Western blot analysis; procedure, shortened: as §2
[38] = molecular target: Protein Wnt (Danio rerio) (UniProt Q6IYD9); details: 10 uM
[39] = system: Cos1; assay: Effect on Axin2 subcellular redistribution in african green monkey Cos1 cells by immunostaining method; assay type: cell-based; details: Chlorocebus aethiops
[40] = system: DLD-1; assay: Inhibition of Axin2 protein degradation in human DLD1 cells by Western blot analysis in presence of 100 uM cyclohexamide; assay type: functional, cell-based
Procedure, shortened: (§3)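 DLD-1 cells treated over a 48 hr assay period with IWR compound (10μM), with or without cycloheximide (100μM); Axin2 protein assessed by Western blot.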

[41] = system: DLD-1; assay: Inhibition of Axin2 protein degradation in human DLD1 cells by Western blot analysis; assay type: functional, cell-based; procedure, shortened: as §3
[42] = system: L929; assay: Decrease in beta-[…] accumulation in APC-deficient mouse L cell; assay type: functional, cell-based

Axin-2 (Homo sapiens), sequence (Q9Y2T1 whole entry): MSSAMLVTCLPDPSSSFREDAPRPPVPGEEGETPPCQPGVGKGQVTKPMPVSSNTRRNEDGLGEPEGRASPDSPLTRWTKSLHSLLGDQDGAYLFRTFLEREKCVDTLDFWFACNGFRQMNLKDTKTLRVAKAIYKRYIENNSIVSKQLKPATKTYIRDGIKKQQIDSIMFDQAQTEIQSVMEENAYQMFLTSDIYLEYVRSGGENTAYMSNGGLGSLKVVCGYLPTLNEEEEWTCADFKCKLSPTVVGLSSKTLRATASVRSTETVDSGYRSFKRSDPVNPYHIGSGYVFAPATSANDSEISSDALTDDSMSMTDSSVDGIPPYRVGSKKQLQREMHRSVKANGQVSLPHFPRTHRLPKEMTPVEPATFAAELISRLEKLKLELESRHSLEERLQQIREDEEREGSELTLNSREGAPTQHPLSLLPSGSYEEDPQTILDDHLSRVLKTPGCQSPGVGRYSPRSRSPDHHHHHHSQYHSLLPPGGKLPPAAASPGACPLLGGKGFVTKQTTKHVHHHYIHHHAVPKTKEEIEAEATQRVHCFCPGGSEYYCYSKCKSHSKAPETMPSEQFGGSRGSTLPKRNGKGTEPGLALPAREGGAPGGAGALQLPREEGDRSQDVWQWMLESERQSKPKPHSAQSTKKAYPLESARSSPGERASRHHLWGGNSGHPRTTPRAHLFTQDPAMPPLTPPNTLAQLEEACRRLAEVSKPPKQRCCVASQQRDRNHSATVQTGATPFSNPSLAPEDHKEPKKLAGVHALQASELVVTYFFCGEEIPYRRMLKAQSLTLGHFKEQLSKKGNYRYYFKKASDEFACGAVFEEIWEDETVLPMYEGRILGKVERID
Protein Wnt-3a (Homo sapiens), sequence (P56704 whole entry, the tested form may be a part): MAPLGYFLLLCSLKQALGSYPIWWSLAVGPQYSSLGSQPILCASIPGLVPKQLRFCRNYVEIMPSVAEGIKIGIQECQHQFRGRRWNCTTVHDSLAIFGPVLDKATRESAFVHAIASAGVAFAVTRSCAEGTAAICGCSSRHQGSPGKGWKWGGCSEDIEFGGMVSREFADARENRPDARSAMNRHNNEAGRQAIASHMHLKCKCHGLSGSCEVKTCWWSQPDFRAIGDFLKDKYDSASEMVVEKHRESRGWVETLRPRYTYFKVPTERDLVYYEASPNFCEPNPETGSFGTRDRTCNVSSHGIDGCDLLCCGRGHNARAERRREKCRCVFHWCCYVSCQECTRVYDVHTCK
Protein Wnt-3a (Mus musculus), sequence (P27467 whole entry): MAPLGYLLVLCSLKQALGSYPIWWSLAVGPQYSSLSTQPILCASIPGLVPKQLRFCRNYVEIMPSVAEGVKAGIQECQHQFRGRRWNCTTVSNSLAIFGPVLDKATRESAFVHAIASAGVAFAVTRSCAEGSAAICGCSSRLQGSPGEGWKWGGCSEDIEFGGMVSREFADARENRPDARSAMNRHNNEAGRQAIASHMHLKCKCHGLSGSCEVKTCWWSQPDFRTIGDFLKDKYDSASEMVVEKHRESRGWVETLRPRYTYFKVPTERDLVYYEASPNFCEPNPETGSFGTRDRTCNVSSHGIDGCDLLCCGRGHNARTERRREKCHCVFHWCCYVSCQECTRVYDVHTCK
Membrane-bound ghrelin O-acyltransferase MBOAT4 (Mus musculus), sequence (P0C7A3 whole entry): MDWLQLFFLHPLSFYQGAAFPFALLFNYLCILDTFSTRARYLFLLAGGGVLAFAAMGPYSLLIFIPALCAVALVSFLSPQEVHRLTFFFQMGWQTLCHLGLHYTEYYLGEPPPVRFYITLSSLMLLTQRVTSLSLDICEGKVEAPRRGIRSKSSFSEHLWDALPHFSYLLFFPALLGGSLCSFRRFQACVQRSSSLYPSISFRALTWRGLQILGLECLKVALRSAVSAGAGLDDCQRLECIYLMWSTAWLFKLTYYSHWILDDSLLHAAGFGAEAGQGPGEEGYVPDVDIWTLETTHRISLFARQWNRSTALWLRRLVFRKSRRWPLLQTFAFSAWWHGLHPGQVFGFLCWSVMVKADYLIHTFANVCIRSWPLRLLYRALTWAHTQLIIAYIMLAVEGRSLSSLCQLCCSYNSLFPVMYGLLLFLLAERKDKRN
Lysophospholipid acyltransferase 5 (Mus musculus), sequence (Q91V01 whole entry): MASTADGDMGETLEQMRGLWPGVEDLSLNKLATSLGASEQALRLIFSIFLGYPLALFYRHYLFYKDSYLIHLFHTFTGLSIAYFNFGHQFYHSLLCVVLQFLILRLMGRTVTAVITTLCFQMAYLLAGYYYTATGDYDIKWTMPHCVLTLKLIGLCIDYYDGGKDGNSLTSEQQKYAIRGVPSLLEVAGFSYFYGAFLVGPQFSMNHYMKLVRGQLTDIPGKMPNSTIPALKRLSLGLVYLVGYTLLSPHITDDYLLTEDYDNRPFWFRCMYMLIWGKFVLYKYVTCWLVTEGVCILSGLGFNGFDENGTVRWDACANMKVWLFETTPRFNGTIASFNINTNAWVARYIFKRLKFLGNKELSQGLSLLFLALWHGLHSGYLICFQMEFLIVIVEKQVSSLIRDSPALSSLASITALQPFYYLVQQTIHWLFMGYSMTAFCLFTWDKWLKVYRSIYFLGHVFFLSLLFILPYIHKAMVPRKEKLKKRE
Sterol O-acyltransferase 1 (Mus musculus), sequence (Q61263 whole entry): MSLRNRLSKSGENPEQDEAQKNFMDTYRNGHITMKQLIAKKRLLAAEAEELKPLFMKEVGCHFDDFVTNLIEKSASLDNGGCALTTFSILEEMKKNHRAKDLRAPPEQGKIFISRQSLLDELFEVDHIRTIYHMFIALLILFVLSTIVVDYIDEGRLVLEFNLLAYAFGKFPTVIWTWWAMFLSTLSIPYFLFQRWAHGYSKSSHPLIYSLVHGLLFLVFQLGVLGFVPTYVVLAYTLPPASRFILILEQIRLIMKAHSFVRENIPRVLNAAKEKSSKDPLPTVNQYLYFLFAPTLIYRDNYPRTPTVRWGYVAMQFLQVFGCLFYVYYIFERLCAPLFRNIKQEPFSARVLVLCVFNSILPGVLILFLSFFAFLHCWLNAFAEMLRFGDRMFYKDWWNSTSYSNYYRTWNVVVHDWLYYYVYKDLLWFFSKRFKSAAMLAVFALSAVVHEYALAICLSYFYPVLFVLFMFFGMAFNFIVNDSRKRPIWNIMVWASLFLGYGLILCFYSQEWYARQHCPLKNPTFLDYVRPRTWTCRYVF
Protein-cysteine N-palmitoyltransferase HHAT (Mus musculus), sequence (Q8BMT9 whole entry): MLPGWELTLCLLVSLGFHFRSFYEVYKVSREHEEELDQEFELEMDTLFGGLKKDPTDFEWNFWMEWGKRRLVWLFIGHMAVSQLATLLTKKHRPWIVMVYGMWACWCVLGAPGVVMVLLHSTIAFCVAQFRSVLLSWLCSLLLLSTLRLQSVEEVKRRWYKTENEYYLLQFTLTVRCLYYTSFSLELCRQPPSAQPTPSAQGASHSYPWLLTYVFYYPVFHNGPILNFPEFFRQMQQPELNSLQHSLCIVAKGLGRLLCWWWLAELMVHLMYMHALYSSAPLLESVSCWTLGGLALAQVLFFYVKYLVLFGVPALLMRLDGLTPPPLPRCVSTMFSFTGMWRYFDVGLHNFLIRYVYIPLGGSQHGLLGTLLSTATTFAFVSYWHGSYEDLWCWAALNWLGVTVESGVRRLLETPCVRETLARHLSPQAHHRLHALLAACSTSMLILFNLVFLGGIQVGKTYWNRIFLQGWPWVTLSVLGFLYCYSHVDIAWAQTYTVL
Protein Wnt (Danio rerio), sequence (Q6IYD9 as listed by the source): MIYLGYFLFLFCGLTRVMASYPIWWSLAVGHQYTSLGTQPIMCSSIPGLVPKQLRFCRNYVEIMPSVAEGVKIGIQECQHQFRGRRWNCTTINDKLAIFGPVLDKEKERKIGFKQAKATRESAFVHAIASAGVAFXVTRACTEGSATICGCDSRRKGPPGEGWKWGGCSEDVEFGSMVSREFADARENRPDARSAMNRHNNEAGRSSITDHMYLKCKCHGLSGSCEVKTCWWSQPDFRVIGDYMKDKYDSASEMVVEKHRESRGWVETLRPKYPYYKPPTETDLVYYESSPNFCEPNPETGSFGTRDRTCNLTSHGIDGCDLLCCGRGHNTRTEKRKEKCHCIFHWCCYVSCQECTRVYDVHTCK
Membrane-bound glycerophospholipid O-acyltransferase 1 (Mus musculus), sequence (Q8BH98 whole entry): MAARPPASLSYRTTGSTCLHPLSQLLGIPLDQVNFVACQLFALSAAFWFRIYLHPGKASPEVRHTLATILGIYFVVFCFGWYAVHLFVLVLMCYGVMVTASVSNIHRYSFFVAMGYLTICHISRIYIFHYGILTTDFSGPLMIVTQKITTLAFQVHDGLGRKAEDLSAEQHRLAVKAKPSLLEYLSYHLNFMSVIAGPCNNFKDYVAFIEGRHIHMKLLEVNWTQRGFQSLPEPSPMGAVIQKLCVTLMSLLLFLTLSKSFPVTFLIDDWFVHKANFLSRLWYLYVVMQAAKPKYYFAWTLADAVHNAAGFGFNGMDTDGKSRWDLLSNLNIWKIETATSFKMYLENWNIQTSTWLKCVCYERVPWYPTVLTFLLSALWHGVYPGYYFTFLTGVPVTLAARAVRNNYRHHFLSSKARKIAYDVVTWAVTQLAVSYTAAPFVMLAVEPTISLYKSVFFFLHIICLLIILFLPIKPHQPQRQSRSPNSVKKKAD
Membrane-bound glycerophospholipid O-acyltransferase 2 (Mus musculus), sequence (Q8R3I2 whole entry): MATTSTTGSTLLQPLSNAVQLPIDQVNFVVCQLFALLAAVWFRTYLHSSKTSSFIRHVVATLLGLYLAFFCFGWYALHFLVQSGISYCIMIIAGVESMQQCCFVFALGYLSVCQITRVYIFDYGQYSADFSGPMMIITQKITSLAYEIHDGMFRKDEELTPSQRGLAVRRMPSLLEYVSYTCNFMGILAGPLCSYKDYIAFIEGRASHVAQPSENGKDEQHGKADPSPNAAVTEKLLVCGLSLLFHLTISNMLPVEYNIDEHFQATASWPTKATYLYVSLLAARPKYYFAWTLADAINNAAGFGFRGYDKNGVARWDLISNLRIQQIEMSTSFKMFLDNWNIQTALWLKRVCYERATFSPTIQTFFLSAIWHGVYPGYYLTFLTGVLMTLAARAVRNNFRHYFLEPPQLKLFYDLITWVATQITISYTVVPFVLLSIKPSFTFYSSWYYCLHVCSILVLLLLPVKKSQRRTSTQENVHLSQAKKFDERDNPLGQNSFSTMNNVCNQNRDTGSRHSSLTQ

Cc1ccc2nc(NC(=O)CSc3nc4c(c(=O)n3-c3ccccc3)SCC4)sc2c1
inhibition [1]: inactive | inhibition [2]: Active | inhibition [3]: inactive | inhibition [4]: inactive | inhibition [5]: inactive | Activity [6]: inactive | inhibition [7]: Active | inhibition [8]: inactive | inhibition [9]: Active | inhibition [10]: Active | inhibition [11]: inactive | inhibition [12]: Active | inhibition [13]: inactive | inhibition [14]: inactive | inhibition [15]: Active | Activity [16]: Active | inhibition [17]: inactive | inhibition [18]: inactive | inhibition [19]: Active | inhibition [20]: inactive | inhibition [21]: inactive | inhibition [22]: Active | inhibition [23]: inactive | inhibition [24]: inactive

Cc1ccnc2c(NC(=O)c3ccc(N4C(=O)[C@@H]5[C@H](C4=O)[C@@H]4C=C[C@H]5C4)cc3)cccc12
inhibition [25]: Active | inhibition [26]: Active | IC50 [27]: 230 nM | inhibition [28]: Active | inhibition [29]: inactive | inhibition [23]: Active | inhibition [30]: inactive | inhibition [31]: Active | Activity [32]: Active | inhibition [33]: Active

O=C(Nc1cccc2cccnc12)c1ccc(N2C(=O)[C@@H]3[C@H](C2=O)[C@@H]2C=C[C@H]3C2)cc1
Activity [34]: Active | Activity [35]: inactive | inhibition [25]: Active | Activity [36]: inactive | inhibition [26]: Active | Activity [37]: inactive | inhibition [38]: Active | inhibition [28]: Active | Activity [39]: inactive | inhibition [29]: inactive | inhibition [40]: inactive | inhibition [41]: Active | inhibition [23]: Active | inhibition [42]: Active | inhibition [30]: inactive | inhibition [31]: Active | Activity [32]: Active | inhibition [33]: Active
